For assay [1], the system named is Staphylococcus aureus. The assay can be described thus: Antibacterial activity against methicillin-resistant Staphylococcus aureus isolate 1 B690208 after 24 hrs. In kind it is functional. Conditions: isolate 1 B690208, 24 h. The essentials:
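MIC determined against MRSA; vancomycin and fusidic acid served as positive controls.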

In assay [2] the test system is Streptococcus pneumoniae. The assay can be described thus: Antibacterial activity against Streptococcus pneumoniae ATCC 49619 after 24 hrs. It is filed as functional. Conditions: ATCC 49619, 24 h.
For assay [3], the system named is Escherichia coli. The assay can be described thus: Antibacterial activity against Escherichia coli isolate 13 V676803 after 24 hrs. In kind it is functional. Conditions: isolate 13 V676803, 24 h.
For assay [4], the system named is Klebsiella pneumoniae. The assay can be described thus: Antibacterial activity against Klebsiella pneumoniae isolate 18 B224106 after 24 hrs. It is filed as functional. Conditions: isolate 18 B224106, 24 h.
In assay [5] the test system is Pseudomonas aeruginosa. The assay can be described thus: Antibacterial activity against Pseudomonas aeruginosa isolate 22 V143708 after 24 hrs. In kind it is functional. Conditions: isolate 22 V143708, 24 h.
Assay [6] relates to HaCaT. In words: Cytotoxicity against human HaCaT cells by Cell titre-blue assay. In kind it is cell-based. An outline of the steps: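 Nontumorigenic human keratinocyte HaCaT cells were tested with mitoxantrone as the positive control, and results are reported as IC50 in μM.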

Converted amounts (≈) assume the structure as drawn. Bounds are passed on as bounds.

Regarding `CCCC[C@H]1CCCC[C@H](C)[C@@H](OC(C)=O)c2cc(O)c(c(O)c2)[C@@H](CCCC)CCCC[C@H](C)[C@@H](OC(C)=O)c2cc(O)c1c(O)c2`, the minimum inhibitory concentration (MIC) (in general, the lowest concentration that inhibits growth of the organism) was 0.9 µM (≈ 0.602 µg/mL) in assay [1]; 2.4 µM (≈ 1.61 µg/mL) in assay [2]; more than 75 µM in assay [3]; more than 75 µM in assay [4]; more than 75 µM in assay [5]. Also, the IC50 (commonly the midpoint of a concentration-inhibition curve) in assay [6] stood at 11 µM.
With `CCCC[C@H]1CCCC[C@H](C)[C@@H](O)c2cc(O)c(c(O)c2)[C@@H](CCCC)CCCC[C@H](C)[C@@H](OC(C)=O)c2cc(O)c1c(O)c2`, the MIC in assay [1] was 0.1 µM (≈ 0.0627 µg/mL); in assay [2], 0.3 µM (≈ 0.188 µg/mL); in assay [3], more than 80 µM; in assay [4], more than 80 µM; in assay [5], more than 80 µM. The same compound returned a concentration for half-maximal inhibition (IC50) in assay [6] of 2.9 µM.
In the case of `CC(=O)O[C@H]1C[C@@]2(C)[C@@H](C[C@@H](O)[C@H]3[C@@]4(C)CC[C@@H](O)[C@@H](C)[C@@H]4CC[C@@]32C)/C1=C(\CCC=C(C)C)C(=O)O` [FUSIDIC ACID], it took 1.4 µM (≈ 0.723 µg/mL) to inhibit growth in assay [1] (MIC).
In the case of `CCCCC(Cl)CCCC[C@H](C)[C@@H](OC(C)=O)c1cc(O)cc(O)c1` (some centres undefined), the minimal inhibitory concentration (MIC) in assay [1] was 8.6 µM (≈ 3.19 µg/mL); in assay [2], 17 µM (≈ 6.31 µg/mL); in assay [3], more than 135 µM; in assay [4], more than 135 µM; in assay [5], more than 135 µM. In assay [6], the midpoint of inhibition, the IC50, lay at 100 µM.
Consider `CCCC[C@H]1CCCC[C@H](C)[C@@H](O)c2cc(O)c(c(O)c2)[C@@H](CCCC)CCCC[C@H](C)[C@@H](O)c2cc(O)c1c(O)c2` [CYLINDROCYCLOPHANE A], for which the MIC in assay [1] was 0.1 µM (≈ 0.0585 µg/mL); in assay [2], 0.3 µM (≈ 0.175 µg/mL); in assay [3], more than 85 µM; in assay [4], more than 85 µM; in assay [5] it was more than 85 µM. Half-maximal inhibition in assay [6] (IC50) required 5 µM.
For the compound `CCCCC(Cl)CCCC[C@H](C)[C@@H](OC(C)=O)c1cc(O)c([C@@H](CCCC)CCCC[C@H](C)[C@@H](OC(C)=O)c2cc(O)cc(O)c2)c(O)c1` (some centres undefined), the MIC in assay [1], in assay [2], in assay [3], in assay [4] and in assay [5] was more than 71 µM each time. Further, the 50% inhibitory concentration (IC50) in assay [6] amounted to 25 µM.
The compound `O=C1c2c(O)ccc(O)c2C(=O)c2c(NCCNCCO)ccc(NCCNCCO)c21` [MITOXANTRONE] displayed a half-maximal inhibitory concentration (IC50) in assay [6] of 3.9 µM.
Regarding `CCCCC(Cl)CCCC[C@H](C)[C@@H](O)c1cc(O)c([C@@H](CCCC)CCCC[C@H](C)[C@@H](OC(C)=O)c2cc(O)cc(O)c2)c(O)c1` (some centres undefined), the minimal inhibitory concentration (MIC) in assay [1], in assay [2], in assay [3], in assay [4] and in assay [5] was more than 75 µM in each case. The same compound returned a 50% inhibitory concentration (IC50) in assay [6] of 25 µM.
As to `CN[C@@H](CC(C)C)C(=O)N[C@H]1C(=O)N[C@@H](CC(N)=O)C(=O)N[C@H]2C(=O)N[C@H]3C(=O)N[C@H](C(=O)N[C@@H](C(=O)O)c4cc(O)cc(O)c4-c4cc3ccc4O)[C@H](O)c3ccc(c(Cl)c3)Oc3cc2cc(c3O[C@H]2O[C@@H](CO)[C@H](O)[C@@H](O)[C@@H]2O[C@@H]2C[C@@](C)(N)[C@@H](O)[C@@H](C)O2)Oc2ccc(cc2Cl)[C@H]1O`, the MIC in assay [2] stood at 3.8 µM (≈ 5.51 µg/mL).

The record behind these values is ChEMBL document CHEMBL3785064, “Cylindrofridins A-C, Linear Cylindrocyclophane-Related Alkylresorcinols from the Cyanobacterium Cylindrospermum stagnale” (J Nat Prod, 2016).
